Data reported in ChEMBL document CHEMBL4411261, “Down-Regulation of the Androgen Receptor by G-Quadruplex Ligands Sensitizes Castration-Resistant Prostate Cancer Cells to Enzalutamide” (J Med Chem, 2018).
pIC50, pKd: −log10 of the molar value. Calls of active or inactive are those of the source. The rule behind the calls is not given here.

Key:
PNT1A = assay: Cytotoxicity against human PNT1A cells assessed as reduction in cell viability after 48 hrs by MTS assay; format: cell-based
In short: (§1)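 Cells kept in RPMI-1640 with 10% fetal calf serum, 37 °C, 5% CO2. Seeded, after 24 h treated with 0.0001, 0.001, 0.01, 0.1, 1 and 10 μM compound (DMSO stocks freshly diluted in medium) for 48 h. MTS added 4 h, absorbance 490 nm; IC50 from curves of % viability inhibition versus DMSO-treated cells against log concentration.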

PC-3 = assay: Cytotoxicity against human PC3 cells assessed as reduction in cell viability after 48 hrs by MTS assay; format: functional, cell-based; conditions: PC-3, 48 h; in short: as §1
Quadruplex DNA [1] = assay: Binding affinity to 5'-Biotinylated-AR1 G-quadruplex oligonucleotide (unknown origin) by SPR analysis; format: nucleic-acid assay
In short: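 SPR on streptavidin chip; 5′-biotinylated oligo folded by heating 95 °C 5 min in 10 mM lithium cacodylate, 150 mM KCl, then immobilized at 30 nM to about 600 RU; empty reference cell. Compound 0.7−400 nM in HEPES-KCl (pH 7.4, 0.15 M KCl, 3 mM EDTA) at 40 °C, 40 μL/min, 260 s contact, 600 s dissociation; glycine pH 2.0 regeneration; steady-state affinity fit; at least two independent runs.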

Quadruplex DNA [2] = assay: Binding affinity to 5'-Biotinylated-AR1 G-quadruplex oligonucleotide (unknown origin) by SPR analysis relative to control; format: nucleic-acid assay
DU-145 = assay: Cytotoxicity against human DU145 cells assessed as reduction in cell viability after 48 hrs by MTS assay; format: functional, cell-based; conditions: DU-145, 48 h; in short: as §1
Quadruplex DNA [3] = assay: Stabilization of 5'-FAM/3'-TAMRA labelled AR1 G-quadruplex oligonucleotide (unknown origin) assessed as change in melting temperature t1/2 at 1 uM after 16 hrs in presence of 100 mM K+ by FRET assay; format: nucleic-acid assay
In short: (§2)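 FRET melting: FAM/TAMRA dual-labelled oligos (0.25 μM) folded in 10 mM lithium cacodylate pH 7.4 with 100 mM KCl (95 °C 5 min, cooled 4 h); ligand added at 1 μM final, 16 h room temperature. FAM emission followed 30−95 °C at 1 °C/min; curves normalized 0 to 1, T1/2 at 0.5 fraction.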

Quadruplex DNA [4] = assay: Stabilization of 5'-FAM/3'-TAMRA labelled AR3 G-quadruplex oligonucleotide (unknown origin) assessed as change in melting temperature t1/2 at 1 uM after 16 hrs in presence of 100 mM K+ by FRET assay; format: nucleic-acid assay; in short: as §2
LNCaP = assay: Cytotoxicity against human LNCAP cells expressing androgen receptor T877A point mutant assessed as reduction in cell viability after 48 hrs by MTS assay; format: functional, cell-based; in short: as §1
CWR22R = assay: Cytotoxicity against human 22Rv1 cells expressing full length androgen receptor H875Y point mutant assessed as reduction in cell viability after 48 hrs by MTS assay; format: functional, cell-based; conditions: 22Rv1, 48 h; in short: as §1
[5] = Stabilization of 5'-FAM/3'-TAMRA labelled CTATAGCGCGCTATAG dsDNA (unknown origin) assessed as change in melting temperature t1/2 at 1 uM after 16 hrs in presence of 100 mM K+ by FRET assay; in short: as §2
Quadruplex DNA [6] = assay: Stabilization of AR G-quadruplex oligonucleotide in human LNCAP cells assessed as reduction in basal AR mRNA expression at IC50 after 6 to 72 hrs by RT-PCR analysis; format: cell-based
In short: (§3)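 Cells grown in RPMI-1640 with 10% fetal calf serum, 37 °C, 5% CO2, treated at an equitoxic concentration. Transcripts quantified by TaqMan real-time RT-PCR, normalized to RNaseP, expressed as relative quantity versus untreated cells (calibrator) by the 2−ΔΔCt method.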

Quadruplex DNA [7] = assay: Stabilization of AR G-quadruplex oligonucleotide in human 22Rv1 cells assessed as reduction in AR-Vs protein level by immunoblotting assay; format: cell-based
Quadruplex DNA [8] = assay: Stabilization of AR G-quadruplex oligonucleotide in human 22Rv1 cells assessed as reduction in basal AR mRNA expression at IC50 after 6 to 72 hrs by RT-PCR analysis; format: cell-based
In short: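 Transcripts quantified by TaqMan real-time PCR with RNaseP as normalizer; relative quantity versus untreated cells by the 2−ΔΔCt method. Panel genes measured with a 92-gene cancer-mechanism TaqMan array.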

Quadruplex DNA [9] = assay: Stabilization of AR G-quadruplex oligonucleotide in human 22Rv1 cells assessed as reduction in AR-FL protein level by immunoblotting assay; format: cell-based
Quadruplex DNA [10] = assay: Stabilization of AR G-quadruplex oligonucleotide in human LNCAP cells assessed as reduction in AR mRNA expression at IC50 by RT-PCR analysis; format: cell-based; conditions: TDE = time-dependent effect; in short: as §3
Quadruplex DNA [11] = assay: Stabilization of AR G-quadruplex oligonucleotide in human LNCAP cells assessed as reduction in PSA protein level by immunoblotting assay; format: cell-based
In short: (§4)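 Lysate proteins immunoblotted. Vinculin or β-actin used as loading control, peroxidase-linked secondary antibodies, ECL chemiluminescent detection, autoradiography, densitometric scan. Untreated cells received DMSO.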

Quadruplex DNA [12] = assay: Stabilization of AR G-quadruplex oligonucleotide in human LNCAP cells assessed as reduction in AR-FL protein level by immunoblotting assay; format: cell-based; in short: as §4
Quadruplex DNA [13] = assay: Stabilization of AR G-quadruplex oligonucleotide in human 22Rv1 cells assessed as reduction in AR mRNA expression at IC50 by RT-PCR analysis; format: cell-based; conditions: TDE = time-dependent effect
Quadruplex DNA [14] = assay: Stabilization of AR G-quadruplex oligonucleotide in human 22Rv1 cells assessed as reduction in AR-FL protein level at IC50 after 48 hrs by Western immunoblot assay; format: cell-based
Quadruplex DNA [15] = assay: Stabilization of AR G-quadruplex oligonucleotide in human 22Rv1 cells assessed as reduction in AR-VS protein level at IC50 after 48 hrs by Western immunoblot assay; format: cell-based

Structure (SMILES)	pIC50 (PNT1A)	pIC50 (PC-3)	pKd (Quadruplex DNA [1])	RBA (Quadruplex DNA [2]) [%]	pIC50 (DU-145)	ΔTm (Quadruplex DNA [3]) [°C]	ΔTm (Quadruplex DNA [4]) [°C]	pIC50 (LNCaP)	pIC50 (CWR22R)	ΔTm [5] [°C]	Activity (Quadruplex DNA [6])	Activity (Quadruplex DNA [7])	Activity (Quadruplex DNA [8])	Activity (Quadruplex DNA [9])	Activity (Quadruplex DNA [10])	Activity (Quadruplex DNA [11])	Activity (Quadruplex DNA [12])	Activity (Quadruplex DNA [13])	Activity (Quadruplex DNA [14])	Activity (Quadruplex DNA [15])
CN(C)CCCNc1cc2c3c(ccc4c3c1C(=O)N(CCCN(C)C)C4=O)C(=O)N(CCCN(C)C)C2=O	6.23	5.20	7.39	43	5.41	11	13	5.47	5.61	5.1	–	–	–	–	–	–	–	–	–	–
CN1CCN(c2cc3c4c(c(NCCO)cc5c4c2C(=O)N(CCO)C5=O)C(=O)N(CCO)C3=O)CC1	5.15	< 5.00	–	–	< 5.00	0.1	0.4	< 5.00	5.12	< 0.1	inactive	inactive	inactive	inactive	Tde	inactive	inactive	Tde	–	–
CN(C)CCN1C(=O)c2ccc3c4c(c(NCCc5ccc(O)c(CN(C)C)c5)cc(c24)C1=O)C(=O)N(CCN(C)C)C3=O	6.46	6.49	7.47	52	6.52	7.2	10	6.41	7.00	< 0.1	–	–	–	–	–	–	–	–	Active	Active
CN(C)CCCN1C(=O)c2ccc3c4c(c5[nH]c(=O)c(=O)[nH]c5c(c24)C1=O)C(=O)N(CCCN(C)C)C3=O	5.86	< 5.00	7.42	47	< 5.00	3.6	6	4.99	< 5.00	< 0.1	–	–	–	–	–	–	–	–	–	–
CN(C)CCCN1C(=O)c2ccc3c4c(c(NCCCCNc5cc6c7c(ccc8c7c5C(=O)N(CCCN(C)C)C8=O)C(=O)N(CCCN(C)C)C6=O)cc(c24)C1=O)C(=O)N(CCCN(C)C)C3=O	5.61	5.00	7.03	19	5.47	11.3	19.7	5.71	< 5.00	1.9	–	–	–	–	–	–	–	–	–	–
CN(C)CCN1C(=O)c2ccc3c4c(c(NCC(=O)Nc5ccc(O)c(CO)c5)cc(c24)C1=O)C(=O)N(CCN(C)C)C3=O	5.84	< 5.00	7.36	41	< 5.00	4.5	9.3	5.52	5.43	< 0.1	–	–	–	–	–	–	–	–	–	–
CN(C)CCCN1C(=O)c2ccc3c4c(c(NCCCCCCCNc5cc6c7c(ccc8c7c5C(=O)N(CCCN(C)C)C8=O)C(=O)N(CCCN(C)C)C6=O)cc(c24)C1=O)C(=O)N(CCCN(C)C)C3=O	5.72	< 5.00	6.74	10	5.66	8.3	17	5.18	5.46	1	–	–	–	–	–	–	–	–	–	–
CN(C)CCN1C(=O)c2ccc3c4c(c(C#Cc5ccc(CN(C)C)c(O)c5)cc(c24)C1=O)C(=O)N(CCN(C)C)C3=O	6.89	6.47	7.67	84	6.26	5.6	9	6.23	6.01	< 0.1	–	–	–	–	–	–	–	–	–	–
